Assay results: ChEMBL document CHEMBL5653630, “Activation of the p53-MDM4 regulatory axis defines the anti-tumour response to PRMT5 inhibition through its role in regulating cellular splicing” (Sci Rep, 2018)
Blank lines part the entries; values can stand above or below the compound they belong to. Calls of active or inactive are those of the source. No cut-off for these calls is given here.

Columns and labels:
Assay type in all cases: functional
SCaBER = assay: Antiproliferative activity against human SCaBER cells assessed as cell growth inhibition incubated for 6 days by celltiter-glo assay; conditions: 144 h, time 6 day
MCF7 = assay: Induction of cell cycle arrest in human MCF7 cells assessed as increase in 2n cell population measured upto 5000 nM measured for 2 to 7 days by propidium iodide staining based flow cytometric analysis; conditions: time 2-7 day
Z-138 = assay: Induction of cell cycle arrest in human Z138 cells assessed as accumulation of cells at G1 phase cells measured upto 1000 nM by propidium iodide staining based flow cytometric analysis; conditions: time 1-10 day, TDE = time-dependent effect
ARH-77 = assay: Antiproliferative activity against human ARH-77 cells assessed as cell growth inhibition incubated for 10 days; conditions: ARH-77, 240 h, time 10 day
How it was run: (§1)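 Cells kept in RPMI-1640 with 10% FBS, 2 mM L-alanyl-L-glutamine and 1 mM Na pyruvate (or a special medium) at 37°C, 5% CO2. Compound added 24 h after seeding, 10 concentrations in 3.16-fold dilution, 0.1% DMSO final. Medium replaced and cells re-dosed at 168 h; 240 h incubation. Nuclei fixed, dye-stained and imaged. gIC50 = growth midway between untreated and time-zero cell counts, from a 4-parameter fit.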

NCI-H508 = assay: Antiproliferative activity against human NCI-H508 cells assessed as cell growth inhibition incubated for 10 days; conditions: NCI-H508, 240 h, time 10 day
EM-2 = assay: Antiproliferative activity against human EM-2 cells assessed as cell growth inhibition incubated for 10 days; conditions: EM-2, 240 h, time 10 day
How it was run: (§2)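 Outsourced panel run in 384-well plates. Cells were grown in RPMI-1640/10% FBS or a special medium at 37°C, 5% CO2. Compound was added 24 h after seeding as a 10-point, 3.16-fold series in 0.1% DMSO. Medium was refreshed and cells re-dosed at 168 h, with a time-zero plate kept. At 240 h cells were fixed, nuclei stained and imaged. gIC50 is growth midway between untreated and time zero, from a 4-parameter fit.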

SNU-16 = assay: Antiproliferative activity against human SNU-16 cells assessed as cell growth inhibition incubated for 10 days; conditions: SNU-16, 240 h, time 10 day
SJRH30 = assay: Antiproliferative activity against human SJRH30 cells assessed as cell growth inhibition incubated for 10 days; conditions: SJRH30, 240 h, time 10 day
[1] = Antiproliferative activity against human TE 381.T cells assessed as cell growth inhibition incubated for 10 days; conditions: 240 h, time 10 day
DU-145 = assay: Antiproliferative activity against human DU-145 cells assessed as cell growth inhibition incubated for 10 days; conditions: DU-145, 240 h, time 10 day; how it was run: as §2
NCI-H520 = assay: Antiproliferative activity against human NCI-H520 cells assessed as cell growth inhibition incubated for 10 days; conditions: NCI-H520, 240 h, time 10 day
[2] = Antiproliferative activity against human KHOS-240S cells assessed as cell growth inhibition incubated for 10 days; conditions: 240 h, time 10 day
How it was run: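 Eurofins-panel 10-day assay in 384-well plates. Cells grown in RPMI-1640 with 10% FBS, 2 mM L-alanyl-L-glutamine and 1mM Na pyruvate, or a special medium, at 37°C in 5% CO₂. Compound added 24 h after seeding, 10-point 3.16-fold series in 0.1% DMSO. Medium replaced and compound re-dosed at 168 h. Nuclei fixed and stained after 240 h, then imaged to give a relative cell count. gIC50 is the concentration giving growth midway between untreated and time-zero counts, from a 4-parameter fit.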

A204 = assay: Antiproliferative activity against human A204 cells assessed as cell growth inhibition incubated for 10 days; conditions: A204, 240 h, time 10 day; how it was run: as §1
L-428 = assay: Antiproliferative activity against human L-428 cells assessed as cell growth inhibition incubated for 10 days; conditions: L-428, 240 h, time 10 day
SK-MEL3 = assay: Antiproliferative activity against human SK-MEL3 cells assessed as cell growth inhibition incubated for 10 days; conditions: SK-MEL3, 240 h, time 10 day
A-375 = assay: Antiproliferative activity against human A-375 cells assessed as cell growth inhibition incubated for 10 days; conditions: A-375, 240 h, time 10 day; how it was run: as §1
COR-L105 = assay: Antiproliferative activity against human COR-L105 cells assessed as cell growth inhibition incubated for 10 days; conditions: COR-L105, 240 h, time 10 day; how it was run: as §2
NCI-H747 = assay: Antiproliferative activity against human NCI-H747 cells assessed as cell growth inhibition incubated for 10 days; conditions: NCI-H747, 240 h, time 10 day
RPMI-6666 = assay: Antiproliferative activity against human RPMI-6666 cells assessed as cell growth inhibition incubated for 10 days; conditions: RPMI-6666, 240 h, time 10 day
SW982 = assay: Antiproliferative activity against human SW982 cells assessed as cell growth inhibition incubated for 10 days; conditions: SW982, 240 h, time 10 day
DMS-53 = assay: Antiproliferative activity against human DMS-53 cells assessed as cell growth inhibition incubated for 10 days; conditions: DMS-53, 240 h, time 10 day; how it was run: as §2
786-0 = assay: Antiproliferative activity against human 786-0 cells assessed as cell growth inhibition incubated for 10 days; conditions: 786-0, 240 h, time 10 day; how it was run: as §1
PANC-1 = assay: Antiproliferative activity against human PANC-1 cells assessed as cell growth inhibition incubated for 10 days; conditions: PANC-1, 240 h, time 10 day
BJAB = assay: Antiproliferative activity against human BJAB cells assessed as cell growth inhibition incubated for 6 days by celltiter-glo assay; conditions: 144 h, time 6 day
HT-1080 = assay: Antiproliferative activity against human HT-1080 cells assessed as cell growth inhibition incubated for 10 days; conditions: HT-1080, 240 h, time 10 day; how it was run: as §2
DOHH-2 = assay: Antiproliferative activity against human DOHH-2 cells assessed as cell growth inhibition incubated for 10 days; conditions: DOHH-2, 240 h, time 10 day; how it was run: as §2
MIA PaCa-2 = assay: Antiproliferative activity against human MIA PaCa-2 cells assessed as cell growth inhibition incubated for 10 days; conditions: MIA PaCa-2, 240 h, time 10 day
SW1088 = assay: Antiproliferative activity against human SW1088 cells assessed as cell growth inhibition incubated for 10 days; conditions: SW1088, 240 h, time 10 day
CAL-27 = assay: Antiproliferative activity against human CAL-27 cells assessed as cell growth inhibition incubated for 10 days; conditions: CAL-27, 240 h, time 10 day; how it was run: as §1
[3] = Antiproliferative activity against human SKO-007 cells assessed as cell growth inhibition incubated for 10 days; conditions: SKO-007, 240 h, time 10 day
BE(2)-C = assay: Antiproliferative activity against human BE2C cells assessed as cell growth inhibition incubated for 10 days; conditions: 240 h, time 10 day; how it was run: as §1
MHH-PREB-1 = assay: Antiproliferative activity against human MHH-PREB-1 cells assessed as cell growth inhibition incubated for 10 days; conditions: MHH-PREB-1, 240 h, time 10 day
OE19 = assay: Antiproliferative activity against human OE19 cells assessed as cell growth inhibition incubated for 10 days; conditions: OE19, 240 h, time 10 day
FaDu = assay: Antiproliferative activity against human FaDu cells assessed as cell growth inhibition incubated for 10 days; conditions: 240 h, time 10 day; how it was run: as §2

SMILES: CC(=O)N1CCC(Nc2cc(C(=O)NC[C@H](O)CN3CCc4ccccc4C3)ncn2)CC1 [PEMRAMETOSTAT]
GI50 (SCaBER): 198 nM
Activity (MCF7): Active
Activity (Z-138): Tde

GI50 (NCI-H508): 307 nM
GI50 (SNU-16): 34.4 nM
GI50 (DU-145): 151 nM
GI50 (NCI-H520): 15.6 nM
GI50 (SK-MEL3): 181 nM
GI50 (A-375): 79.6 nM
GI50 (NCI-H747): 2580 nM
GI50 (SW982): 56.7 nM
GI50 (786-0): 20.3 nM
GI50 (PANC-1): 165 nM
GI50 (HT-1080): 53.5 nM
GI50 (MIA PaCa-2): 158 nM
GI50 (SW1088): 40.5 nM
SMILES: O=C(NC[C@H](O)CN1CCc2ccccc2C1)c1ccnc(NC2CCC2)c1
GI50 (ARH-77): 44.4 nM
GI50 (EM-2): 94 nM
GI50 (SJRH30): 472 nM
GI50 [1]: 147 nM
GI50 [2]: 124 nM
GI50 (A204): 223 nM
GI50 (L-428): 330 nM
GI50 (COR-L105): 314 nM
GI50 (RPMI-6666): 748 nM
GI50 (DMS-53): 106 nM
GI50 (BJAB): 3100 nM
GI50 (DOHH-2): 157 nM
GI50 (CAL-27): 103 nM
GI50 [3]: 84.4 nM
GI50 (BE(2)-C): 803 nM
GI50 (MHH-PREB-1): 10000 nM
GI50 (OE19): 98 nM
GI50 (FaDu): 15.4 nM
